Common to all, as to type: functional, cell-based
The subject of test [1] is B16. The test can be described thus: Cytotoxicity against mouse B16 cells after 48 hrs by MTT assay. The note with it: B16, 48 h. Summed up: (§1)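 Cells grown in RPMI 1640 with 10% FBS at 37 °C, 5% CO2. Seeded at 2 × 10^3 cells/well and allowed 12 h before adding compounds in DMSO at various concentrations. After 48 h exposure, MTT (1 mg/mL in PBS) added for 4 h at 37 °C. Formazan dissolved in DMSO and read at A550. Viability taken as treated/untreated A550 × 100. IC50 reported. 5-FU and doxorubicin served as positive controls.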

Test [2] deals with HepG2. As to the kind of experiment: Cytotoxicity against human HepG2 cells after 48 hrs by MTT assay. The conditions noted are these: HepG2, 48 h. Summed up: as §1
For test [3], the system named is SW1990. As to the kind of experiment: Cytotoxicity against human SW1990 cells after 48 hrs by MTT assay. The note with it: SW1990, 48 h. The procedure, abridged: as §1
Test [4] has as its system HeLa. As to the kind of experiment: Cytotoxicity against human HeLa cells after 48 hrs by MTT assay. Summed up: as §1
Test [5] deals with NCI-H460. As to the kind of experiment: Cytotoxicity against human NCI-H460 cells after 48 hrs by MTT assay. The note with it: NCI-H460, 48 h. Summed up:
as §1

Test [6] deals with MCF7. As to the kind of experiment: Cytotoxicity against human MCF7 cells after 48 hrs by MTT assay. The conditions noted are these: MCF7, 48 h. Summed up:
as §1

Bounds are passed on as bounds.

From ChEMBL document CHEMBL2010657, “Cytotoxic angucycline class glycosides from the deep sea actinomycete Streptomyces lusitanus SCSIO LR32” (J Nat Prod, 2012) come the findings set out here.

On to `C[C@@H]1O[C@@H](O[C@H]2CC[C@H](O[C@H]3[C@H](O)C[C@H](c4ccc5c(c4O)C(=O)c4ccc(C[C@@](C)(O)CC(=O)O)c(O)c4C5=O)O[C@@H]3C)O[C@H]2C)CCC1=O` [GRINCAMYCIN C], for which the IC50 is above 100 µM in test [1]; 31 µM in test [2]; 31 µM in test [3]; above 100 µM in test [4]; above 100 µM in test [5]; 11 µM in test [6].

For the compound `C[C@@H]1O[C@@H](O[C@H]2CC[C@H](O[C@H]3[C@H](O)C[C@H](c4ccc5c(c4O)C(=O)c4cc6c(c(O)c4C5=O)C[C@@](C)(O[C@H]4CC[C@H](O[C@H]5CCC(=O)[C@H](C)O5)[C@H](C)O4)CC6=O)O[C@@H]3C)O[C@H]2C)CCC1=O` [GRINCAMYCIN E], the IC50 in test [1] was 5.4 µM; in test [2], 11 µM; in test [3], 16 µM; in test [4], 11 µM; in test [5] it was above 100 µM; in test [6] it was 8.7 µM.

Turning to `C[C@@H]1O[C@@H](O[C@H]2CC[C@H](O[C@@H]3C[C@H](C4=Cc5c(-c6ccc(O)cc6)c(=O)oc6c7c(c(O)c(c56)C4=O)C=C[C@]4(O)C[C@@](C)(O[C@H]5CC[C@H](O[C@H]6CCC(=O)[C@H](C)O6)[C@H](C)O5)CC(=O)[C@]74O)O[C@H](C)[C@H]3O)O[C@H]2C)CCC1=O` [GRINCAMYCIN F], the IC50 in test [1], in test [2], in test [3], in test [4], in test [5] and in test [6] was above 100 µM each time.

On to `C[C@@H]1O[C@@H](O[C@H]2CC[C@H](O[C@H]3[C@H](O)C[C@H](c4ccc5c(c4O)C(=O)C4=C(C5=O)[C@@]5(O)C(=O)C[C@](C)(O[C@H]6CC[C@H](O[C@H]7CCC(=O)[C@H](C)O7)[C@H](C)O6)C[C@@]5(O)C=C4)O[C@@H]3C)O[C@H]2C)CCC1=O` [GRINCAMYCIN], for which the IC50 in test [1] was determined as 1.1 µM; in test [2], 5.3 µM; in test [3], 6.4 µM; in test [4], 5.3 µM; in test [5], 11 µM; in test [6], 2.1 µM.

Turning to `C[C@@H]1O[C@@H](O[C@H]2CC[C@H](O[C@H]3[C@H](O)C[C@H](c4ccc5c(c4O)C(=O)c4ccc(C[C@](C)(CC(=O)O)O[C@H]6CC[C@H](O[C@H]7CCC(=O)[C@H](C)O7)[C@H](C)O6)c(O)c4C5=O)O[C@@H]3C)O[C@H]2C)CCC1=O` [GRINCAMYCIN B], the IC50 in test [1] was 2.1 µM; in test [2], 8.5 µM; in test [3], 11 µM; in test [4], 6.4 µM; in test [5], above 100 µM; in test [6], 12 µM.

For the compound `O=c1[nH]cc(F)c(=O)[nH]1` [FLUOROURACIL], the IC50 was 33 µM in test [1]; 34 µM in test [2]; 45 µM in test [3]; 43 µM in test [4]; 29 µM in test [5]; 35 µM in test [6].

On to `COc1cccc2c1C(=O)c1c(O)c3c(c(O)c1C2=O)C[C@@](O)(C(=O)CO)C[C@@H]3O[C@H]1C[C@H](N)[C@H](O)[C@H](C)O1` [DOXORUBICIN], for which the IC50 in test [1] was 1.7 µM; in test [2], 7.1 µM; in test [3], above 100 µM; in test [4] it was 5.3 µM; in test [5], 11 µM; in test [6], 6.9 µM.

On to `C[C@@H]1O[C@@H](O[C@H]2CC[C@H](O[C@@](C)(CC(=O)O)Cc3ccc4c(c3O)C(=O)c3ccc([C@H]5C[C@H]6O[C@H]7CC(=O)[C@H](C)O[C@H]7O[C@@H]6[C@@H](C)O5)c(O)c3C4=O)O[C@H]2C)CCC1=O` [GRINCAMYCIN D], for which the IC50 is 9.7 µM in test [1]; 9.7 µM in test [2]; 22 µM in test [3]; 12 µM in test [4]; 30 µM in test [5]; 6.1 µM in test [6].
